We go through 22 compounds from ChEMBL document CHEMBL1122388, “beta 1-selective adrenoceptor antagonists. 2. 4-ether-linked phenoxypropanolamines” (J Med Chem, 1983).

Test [1] addresses Beta-2 adrenergic receptor (Rattus norvegicus) (UniProt P10608). Nature of the test: Beta-2 adrenergic receptor antagonist activity as the dose required to inhibit 50% of vasodepressor response in anesthetized rats.
Test [2] has as its target Beta-1 adrenergic receptor (Rattus norvegicus) (UniProt P18090). Nature of the test: Compound was tested for beta-1 adrenergic receptor blocking activity as the dose required to inhibit 50% of tachycardia in anesthetized rats. The class given is functional. The procedure, abridged: (§1)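 Isoprenaline (0.1 µg/kg) and test compound in saline given into right femoral vein; blood pressure from left carotid artery, heart rate by tachograph triggered from arterial pulse. Test compound injected 5 min after isoprenaline, cumulative doses up to, in most cases, 2 mg/kg. Six rats per compound; ED50 with 95% confidence limits from log dose-response linear regression.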

Test [3] has as its target Adrenergic receptor beta (Rattus norvegicus) (UniProt P18090+P10608+P26255). The test is described as follows: Beta agonistic activity as the dose required to increase heart rate by 30 beats/min in anesthetized rats upon intravenous administration. The class given is functional, organism-based. The procedure, abridged: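 Rats anesthetized with pentobarbitone sodium (75 mg/kg ip), reserpine-pretreated (5 mg/kg ip) 20-24 h earlier. Single doses of test compound given into tail vein, up to 20 animals depending on activity; blood pressure and heart rate recorded. ED30 (dose raising heart rate 30 beats/min) with 95% confidence limits from log dose-response linear regression.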

Test [4] concerns the target Beta-1 adrenergic receptor (Rattus norvegicus) (UniProt P18090). The test is described as follows: Beta-1 adrenoceptor blocking activity as the dose required to inhibit 50% of tachycardia in anesthetized rats. It counts as functional. The procedure, abridged:
as §1

Some results are limits rather than exact numbers.

Sequence of Beta-2 adrenergic receptor (Rattus norvegicus) (P10608 whole entry, looked up): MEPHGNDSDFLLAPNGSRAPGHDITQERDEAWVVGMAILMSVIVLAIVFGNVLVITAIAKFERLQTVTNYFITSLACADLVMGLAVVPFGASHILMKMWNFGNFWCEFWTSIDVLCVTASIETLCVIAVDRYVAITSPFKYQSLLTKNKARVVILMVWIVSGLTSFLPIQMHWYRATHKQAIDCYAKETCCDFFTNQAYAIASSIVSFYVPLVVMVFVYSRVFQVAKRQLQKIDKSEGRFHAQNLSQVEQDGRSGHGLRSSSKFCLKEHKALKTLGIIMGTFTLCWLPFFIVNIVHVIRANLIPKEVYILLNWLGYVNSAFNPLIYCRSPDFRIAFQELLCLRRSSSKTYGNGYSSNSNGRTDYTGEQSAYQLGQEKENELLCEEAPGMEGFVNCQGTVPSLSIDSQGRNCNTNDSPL
Sequence of Beta-1 adrenergic receptor (Rattus norvegicus) (P18090 whole entry, looked up): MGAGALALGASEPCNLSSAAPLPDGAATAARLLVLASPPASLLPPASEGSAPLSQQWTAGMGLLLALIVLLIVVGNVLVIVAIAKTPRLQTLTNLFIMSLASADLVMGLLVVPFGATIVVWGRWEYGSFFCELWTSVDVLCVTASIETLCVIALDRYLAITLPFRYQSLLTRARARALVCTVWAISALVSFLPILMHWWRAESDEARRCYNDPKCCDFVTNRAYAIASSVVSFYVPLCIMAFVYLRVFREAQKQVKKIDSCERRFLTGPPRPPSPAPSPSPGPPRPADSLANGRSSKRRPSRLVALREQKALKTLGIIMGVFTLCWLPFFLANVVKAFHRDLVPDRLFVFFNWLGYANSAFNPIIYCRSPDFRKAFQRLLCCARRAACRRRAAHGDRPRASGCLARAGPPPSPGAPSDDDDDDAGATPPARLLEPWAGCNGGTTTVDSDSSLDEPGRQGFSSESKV

Usually ED50 stands for the dose that gives a 50% effect, or the effect in half of the subjects. Regarding `CC(C)NCC(O)COc1ccc(CCOCCOc2ccccc2)cc1` (centres undefined), the ED50 in test [1] was 0.924 mg/kg; in test [2], 0.068 mg/kg. The ED30 in test [3] was over 1 mg/kg.

In the case of `CC(=O)Nc1ccc(CCOCCOc2ccc(OCC(O)CNC(C)C)cc2)cc1` (centres undefined), the ED50 in test [1] and in test [4] was over 2 mg/kg throughout. The compound also came in with an ED30 in test [3] of 0.029 mg/kg.

In the case of `CC(C)NCC(O)COc1ccc(OCCOCCc2ccc(Cl)cc2)cc1` (centres undefined), the ED50 in test [1] is over 2 mg/kg; in test [4] it was 0.627 mg/kg. Moreover, the ED30 in test [3] was 0.032 mg/kg.

`CSc1ccc(CCOCCOc2ccc(OCC(O)CNC(C)C)cc2)cc1` (centres undefined): the ED50 in test [1] was over 2 mg/kg; in test [4] it was 0.174 mg/kg. The compound also returned an ED30 in test [3] of 0.042 mg/kg.

Compound `CC(C)NCC(O)COc1ccc(CC(N)=O)cc1` (centres undefined) had an ED30 in test [3] of over 1 mg/kg. In addition, the 50% effective dose (ED50) in test [4] is 0.091 mg/kg.

On to `COc1ccc(CCOCCOc2ccc(OCC(O)CNC(C)C)cc2)cc1` (centres undefined), for which the ED50 in test [1] was over 2 mg/kg; in test [4] it was 0.344 mg/kg. The ED30 in test [3] worked out at 0.009 mg/kg.

As to `Cc1ccc(CCOCCOc2ccc(OCC(O)CNC(C)C)cc2)cc1` (centres undefined), the ED50 in test [1] was over 2 mg/kg; in test [4], 0.066 mg/kg. Besides, the ED30 in test [3] amounted to 0.022 mg/kg.

On to `CC(C)(C)NCC(O)COc1ccc(OCCOCCc2ccccc2)cc1` (centres undefined), for which the ED50 came to 0.979 mg/kg in test [1] and 0.018 mg/kg in test [4]. For the same compound, in test [3], the ED30 turned out to be 0.022 mg/kg.

Take `CC(C)NCC(O)COc1ccc(OCCOCCc2ccc(F)cc2)cc1` (centres undefined): the median effective dose (ED50) in test [1] was over 2 mg/kg; in test [4] it was 0.003 mg/kg. Further, the ED30 in test [3] came out at 0.037 mg/kg.

Turning to `CC(C)NCC(O)COc1ccc(OCCOCCc2ccc(F)cc2)c(F)c1` (centres undefined), the ED50 is over 2 mg/kg in test [1] and 0.001 mg/kg in test [4]. For the same compound, the ED30 in test [3] was over 1 mg/kg.

For `Cc1cc(OCCOCCc2ccccc2)ccc1OCC(O)CNC(C)C` (centres undefined), the ED50 in test [1] was over 2 mg/kg; in test [4], 0.572 mg/kg. For the same compound, the ED30 in test [3] was found to be 0.057 mg/kg.

The compound `COCCc1ccc(OCC(O)CNC(C)C)cc1` (centres undefined) came in with an ED30 in test [3] of over 1 mg/kg. In test [4], the ED50 came to 0.25 mg/kg.

Take `CC(C)NCC(O)COc1ccc(OCCOCCc2ccc(C#N)cc2)cc1` (centres undefined): the ED50 in test [1] was over 2 mg/kg; in test [4], 0.654 mg/kg. Besides, the ED30 in test [3] was determined as 0.032 mg/kg.

For the compound `CC(C)NCC(O)COc1ccc(CCOCCc2ccccc2)cc1` (centres undefined), the ED50 in test [1] is over 2 mg/kg; in test [2] it was 0.163 mg/kg. In test [3], this compound came in with an ED30 of over 1 mg/kg.

As for `CC(C)NCC(O)COc1ccc(OCCOCCc2ccccc2)cc1` (centres undefined), the ED50 in test [1] is over 50 mg/kg; in test [4], 0.015 mg/kg. The compound further yielded an ED30 in test [3] of 0.02 mg/kg.

`CC(C)NCC(O)COc1ccc(OCCOCCOc2ccc(OCC(O)CNC(C)C)cc2)cc1` (centres undefined): the median effective dose (ED50) in test [1] is over 10 mg/kg; in test [4] it was 0.052 mg/kg. Moreover, the ED30 in test [3] was 0.005 mg/kg.

With `CC(C)NCC(O)COc1ccc(OCCOCCc2ccccc2)cc1Cl` (centres undefined), the values for the ED50 in test [1] and in test [4] were 0.834 mg/kg and 0.025 mg/kg, respectively. The compound also showed an ED30 in test [3] of 0.016 mg/kg.

Take `CC(C)NC[C@H](O)COc1ccc(OCCOCCc2ccc(F)cc2)cc1` (stereo in doubt; 14a): the ED50 in test [1] was over 2 mg/kg; in test [4] it was 0.004 mg/kg. Also, the ED30 in test [3] was 0.019 mg/kg.

For `CC(C)NCC(O)COc1ccc(OCCOCCc2ccc(F)cc2)cc1F` (centres undefined), the values for the ED50 in test [1] and in test [4] were over 2 mg/kg and 0.001 mg/kg, respectively. Moreover, the ED30 in test [3] was found to be 0.045 mg/kg.

`CC(C)(C)NCC(O)COc1ccc(OCCOCCc2ccc(F)cc2)cc1` (centres undefined): the ED50 was over 2 mg/kg in test [1] and 0.002 mg/kg in test [4]. The ED30 in test [3] was 0.024 mg/kg.

Turning to `CC(C)NC[C@H](O)COc1ccc(OCCOCCc2ccc(F)cc2)cc1` (stereo in doubt; 14b), the ED50 in test [1] and in test [4] was over 2 mg/kg throughout. In addition, in test [3], the ED30 is over 1 mg/kg.

As for `CC(C)NCC(O)COc1ccc(OCCOCCOc2ccccc2)cc1` (centres undefined), the ED50 in test [1] is over 5 mg/kg; in test [4], 0.041 mg/kg. The ED30 in test [3] worked out at 0.017 mg/kg.
